According to ChEMBL document CHEMBL1124333, “Prostaglandin photoaffinity probes: synthesis and biological activity of azide-substituted 16-phenoxy- and 17-phenyl-PGF2 alpha prostaglandins” (J Med Chem, 1989):

Key:
[1] = Relative ratio in comparison with PGF2-alpha in ovine luteal cells; assay type: cell-based
[2] = biological target: T1, Prostaglandin F2-alpha receptor (Bos taurus, UniProt P37289); assay: Binding potency towards Prostaglandin F2 alpha receptor (competitive binding) with natural [3H]-PGF 2 alpha in bovine corpora lutea plasma membranes (BCLM)
T1 sequence (P37289 whole entry): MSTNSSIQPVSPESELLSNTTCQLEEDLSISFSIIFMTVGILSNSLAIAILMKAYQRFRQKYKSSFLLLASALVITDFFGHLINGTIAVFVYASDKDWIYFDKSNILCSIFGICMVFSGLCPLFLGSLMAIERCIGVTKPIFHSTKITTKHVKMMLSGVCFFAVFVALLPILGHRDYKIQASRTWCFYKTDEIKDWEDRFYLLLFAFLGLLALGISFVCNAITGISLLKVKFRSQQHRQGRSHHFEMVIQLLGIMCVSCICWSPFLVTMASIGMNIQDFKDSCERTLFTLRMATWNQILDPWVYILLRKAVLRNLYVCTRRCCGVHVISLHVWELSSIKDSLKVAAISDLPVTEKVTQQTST
Summary of the method: (§1)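 Bovine corpora lutea were homogenized in ice-cold 10 mM Tris-HCl pH 7.0 with 250 mM sucrose, 1 mM CaCl2, BSA, indomethacin, DTT and protease inhibitors. Membranes were pelleted at 17339g and resuspended at about 1-2 mg protein/mL. They were diluted 1:1 with serum-free culture medium and incubated 90 min, to equilibrium, with [3H]PGF2α and competitor.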

[3] = Relative ratio in comparison with PGF2-alpha in bovine corpus lutea membranes; assay type: cell membranes
[4] = Relative ratio in comparison with PGF2-alpha
[5] = biological target: T1, Prostaglandin F2-alpha receptor; assay: Binding potency towards PGF-2 alpha receptor (competitive binding) with natural [3H]-PGF 2 alpha in bovine corpora lutea plasma membranes (BCLM); summary of the method: as §1

Row | IC50 [2] | Ratio [3] | Ratio [4] | IC50 [5] | Structure (SMILES) | Ratio [1]
1 | 220 µM | 1600 | – | – | [N-]=[N+]=Nc1ccc(CC[C@H](O)/C=C/[C@@H]2[C@@H](C/C=C\CCCC(=O)O)[C@@H](O)C[C@H]2O)c(O)c1 | 140
2 | 68 µM | – | 490 | – | [N-]=[N+]=Nc1ccc(CC[C@@H](O)/C=C/[C@@H]2[C@@H](C/C=C\CCCC(=O)O)[C@@H](O)C[C@H]2O)cc1I | –
3 | – | 14 | – | 2 µM | COC(=O)CCC/C=C\C[C@@H]1C(/C=C/[C@@H](O)CCc2ccccc2)[C@H](O)C[C@@H]1O (stereo not given in full) | –
4 | 120 µM | 860 | – | – | [N-]=[N+]=Nc1ccc(OC[C@H](O)/C=C/[C@@H]2[C@@H](C/C=C\CCCC(=O)O)[C@@H](O)C[C@H]2O)c(O)c1 | –

The next lines start with the compound.

Row | Structure (SMILES) | IC50 [2] | Ratio [3] | Ratio [4] | IC50 [5] | Ratio [1]
5 | [N-]=[N+]=Nc1ccc(CC[C@H](O)/C=C/[C@@H]2[C@@H](C/C=C\CCCC(=O)O)[C@@H](O)C[C@H]2O)cc1I | 7 µM | 50 | – | – | 8.1
6 | COC(=O)CCC/C=C\C[C@@H]1C(/C=C/[C@H](O)CCc2ccccc2)[C@H](O)C[C@@H]1O (stereo not given in full) | – | 360 | – | 50 µM | –
7 | [N-]=[N+]=Nc1cc(O)cc(OC[C@H](O)/C=C/[C@@H]2[C@@H](C/C=C\CCCC(=O)O)[C@@H](O)C[C@H]2O)c1 | – | – | – | – | 250
